# Source: ChEMBL document CHEMBL3227919, “Development of ethyl 3,4-dihydro-4-oxopyrimido[4,5-b]quinoline-2-carboxylate, a new prototype with oral antiallergy activity” (1979)
# The source made the active and inactive calls. The calls are words filed in the database; no cut-off is given here.
# Tests used:
# [1] = test system: Rattus norvegicus; experiment: Antiallergic activity in Wistar Charles River rat assessed as inhibition of histamine-induced passive cutaneous anaphylaxis at 10 mg/kg, iv relative to control; assay type: functional
# [2] = test system: Rattus norvegicus; experiment: Antiallergic activity in Wistar Charles River rat assessed as inhibition of histamine-induced passive cutaneous anaphylaxis at 3 mg/kg, iv relative to control; assay type: functional
# [3] = test system: Rattus norvegicus; experiment: Antiallergic activity in po dosed rat assessed as inhibition of antigen-induced passive cutaneous anaphylaxis relative to DSCG; assay type: functional
# [4] = test system: Rattus norvegicus; experiment: Antiallergic activity in po dosed rat assessed as inhibition of antigen-induced passive cutaneous anaphylaxis; assay type: functional
# [5] = test system: Rattus norvegicus; experiment: Antiallergic activity in Wistar Charles River rat assessed as inhibition of histamine-induced passive cutaneous anaphylaxis at 100 mg/kg, po relative to control; assay type: functional
# [6] = test system: Rattus norvegicus; experiment: Antiallergic activity in Wistar Charles River rat assessed as inhibition of histamine-induced passive cutaneous anaphylaxis at 30 mg/kg, po relative to control; assay type: functional
# [7] = test system: Rattus norvegicus; experiment: Antiallergic activity in Wistar Charles River rat assessed as inhibition of histamine-induced passive cutaneous anaphylaxis at 10 mg/kg, po relative to control; assay type: functional
# [8] = test system: Rattus norvegicus; experiment: Antiallergic activity in Wistar Charles River rat assessed as inhibition of histamine-induced passive cutaneous anaphylaxis at 1 mg/kg, iv relative to control; assay type: functional
# [9] = test system: Rattus norvegicus; experiment: Inhibition of carrageenan-induced foot edema in rat at 10 mg/kg, po; assay type: functional, organism-based; design: dose 10 mg/kg
# [10] = test system: Rattus norvegicus; experiment: Antiallergic activity in Wistar Charles River rat assessed as inhibition of histamine-induced passive cutaneous anaphylaxis at 0.1 mg/kg, iv relative to control; assay type: functional
# [11] = test system: Rattus norvegicus; experiment: Antiallergic activity in Wistar Charles River rat assessed as inhibition of histamine-induced passive cutaneous anaphylaxis at 1 mg/kg, po relative to control; assay type: functional
# [12] = test system: Rattus norvegicus; experiment: Antiallergic activity in Wistar Charles River rat assessed as inhibition of histamine-induced passive cutaneous anaphylaxis at 3 mg/kg, po relative to control; assay type: functional
# [13] = test system: Rattus norvegicus; experiment: Antiallergic activity in po dosed Wistar Charles River rat assessed as inhibition of histamine-induced passive cutaneous anaphylaxis; assay type: functional
# [14] = test system: Cavia porcellus; experiment: Inhibition of histamine-induced bronchoconstriction in guinea pig up to 100 mg/kg, po; assay type: functional, organism-based; design: dose 100 mg/kg
# [15] = test system: Rattus norvegicus; experiment: Antiallergic activity in Wistar Charles River rat assessed as inhibition of histamine-induced passive cutaneous anaphylaxis at 50 mg/kg, ip relative to control; assay type: functional; details: route intraperitoneal
# [16] = test system: Homo sapiens; experiment: Antiallergic activity in po dosed human assessed as concentration required to inhibit antigen-induced clinical asthma; assay type: functional
# [17] = test system: Rattus norvegicus; experiment: Antiallergic activity in Wistar Charles River rat assessed as inhibition of histamine-induced passive cutaneous anaphylaxis at 30 mg/kg, iv relative to control; assay type: functional
# [18] = test system: Rattus norvegicus; experiment: Antiallergic activity in po dosed rat assessed as inhibition of passive cutaneous anaphylaxis; assay type: functional
# [19] = test system: Rattus norvegicus; experiment: Antiallergic activity in po dosed Wistar rat assessed as inhibition of ovalbumin-induced passive cutaneous anaphylaxis relative to DSCG; assay type: functional
# [20] = test system: Rattus norvegicus; experiment: Antiallergic activity in po dosed Wistar rat assessed as inhibition of ovalbumin-induced passive cutaneous anaphylaxis; assay type: functional
# In short: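 Male Charles River Wistar rats, 170-210 g. Reaginic egg-albumin antiserum was raised with Bordetella pertussis or Al(OH)3, then diluted to give a 15-mm wheal and injected intradermally (0.1 mL) into shaved back skin. After 48 h, drug or saline was given, then 2.5 mg Evans blue plus 5 mg egg albumin in saline. Each site was scored as diameter (mm) × dye-intensity grade (0.5-4), summed per group of 5 or 7 rats and compared with saline controls.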
# [21] = test system: Homo sapiens; experiment: Antiallergic activity in po dosed human assessed as oral active dose; assay type: functional
# [22] = test system: Rattus norvegicus; experiment: Antiallergic activity in Wistar Charles River rat assessed as inhibition of histamine-induced passive cutaneous anaphylaxis at 30 mg/kg, ip relative to control; assay type: functional; details: route intraperitoneal
structure (smiles),measurement,setting,value
O=C(O)c1nc2ccccc2c(=O)[nH]1,inhibition in vivo at 10 mg/kg,[1],52%
O=c1[nH]cnc2nc3ccccc3cc12,inhibition in vivo at 3 mg/kg,[2],33%
same,inhibition in vivo at 10 mg/kg,[1],4%
O=C(O)c1cc(=O)c2cc3c(=O)cc(C(=O)O)[nH]c3c(Cl)c2[nH]1,fold change (FC),[3],50
same,ED50,[4],< 25.5 mg/kg
O=C(O)c1nc2nc3ccccc3cc2c(=O)[nH]1,inhibition in vivo at 100 mg/kg,[5],96%
same,inhibition in vivo at 30 mg/kg,[6],57%
same,inhibition in vivo at 10 mg/kg,[7],0%
same,inhibition in vivo at 1 mg/kg,[8],92%
O=C(O)c1nc2cc3ccccc3cc2c(=O)[nH]1,inhibition in vivo at 100 mg/kg,[5],0%
same,inhibition in vivo at 3 mg/kg,[2],36%
same,inhibition in vivo at 10 mg/kg,[1],100%
same,inhibition in vivo at 1 mg/kg,[8],14%
CCOC(=O)c1nc(O)c2cc3ccccc3nc2n1,inhibition,[9],inactive
same,inhibition in vivo at 0.1 mg/kg,[10],47%
same,inhibition in vivo at 1 mg/kg,[11],12%
same,inhibition in vivo at 100 mg/kg,[5],80%
same,inhibition in vivo at 30 mg/kg,[6],72%
same,inhibition in vivo at 3 mg/kg,[12],53%
same,inhibition,[1],inactive
same,inhibition in vivo at 10 mg/kg,[7],75%
same,ED50,[13],3 mg/kg
same,inhibition,[14],inactive
same,inhibition in vivo at 1 mg/kg,[8],98%
O=C(O)c1nc2c(Br)cc(Br)cc2c(=O)[nH]1,inhibition in vivo at 50 mg/kg,[15],0%
CCOC(=O)c1nc2c(C(F)(F)F)cc(Cl)cc2c(=O)[nH]1,inhibition in vivo at 10 mg/kg,[1],0%
O=C(O)CCc1nc2cc3ccccc3cc2c(=O)[nH]1,inhibition in vivo at 10 mg/kg,[1],7%
CCCc1c2c(c(O)c3c(=O)cc(C(=O)O)oc13)CCCC2 [PROXICROMIL],Activity,[16],4.6 mg
same,fold change (FC),[3],0.19
same,ED50,[4],15.5 mg/kg
COc1cc2nc(C(=O)O)[nH]c(=O)c2cc1OC,Activity,[5],inactive
same,inhibition in vivo at 30 mg/kg,[17],69%
CCOC(=O)c1nc2cc(OC)c(OC)cc2c(=O)[nH]1,Activity,[5],inactive
same,inhibition in vivo at 30 mg/kg,[17],80%
O=C(O)c1nc2c(C(F)(F)F)cc(Cl)cc2c(=O)[nH]1,inhibition in vivo at 10 mg/kg,[1],0%
O=C(O)c1nc2ccc([N+](=O)[O-])cc2c(=O)[nH]1,inhibition in vivo at 30 mg/kg,[17],67%
CCOC(=O)CCc1n[nH]c2ccc(CC)cc2c1=O,ED50,[18],4 mg/kg
Cc1cc2c(cc1C)C(=O)C([N+](=O)[O-])C2=O,fold change (FC),[19],25
same,ED50,[20],1 mg/kg
same,Activity,[21],2 mg/kg
O=c1[nH]c(=O)c2cc3ccccc3nc2[nH]1,inhibition in vivo at 3 mg/kg,[2],41%
CCOC(=O)c1nc2cc(OC(=O)c3ccccc3)c(OC)cc2c(=O)[nH]1,inhibition in vivo at 10 mg/kg,[1],14%
CCOC(=O)c1nc2ncccc2c(=O)[nH]1,Activity,[5],inactive
same,inhibition in vivo at 3 mg/kg,[2],66%
same,inhibition in vivo at 10 mg/kg,[1],96%
same,inhibition in vivo at 1 mg/kg,[8],6%
CCc1ccc2occ(-c3nnn[nH]3)c(=O)c2c1,fold change (FC),[3],4
same,ED50,[4],7 mg/kg
CCOC(=O)c1nc2cc3ccccc3cc2c(=O)[nH]1,inhibition in vivo at 100 mg/kg,[5],38%
same,inhibition in vivo at 30 mg/kg,[22],27%
COc1cccc2c(=O)c(CO)coc12,ED50,[18],2 mg/kg
O=c1[nH]cnc2cc3ccccc3cc12,inhibition in vivo at 3 mg/kg,[2],31%
O=C([O-])c1cc(=O)c2c(OCC(O)COc3cccc4oc(C(=O)[O-])cc(=O)c34)cccc2o1.[Na+].[Na+] [CROMOLYN SODIUM],inhibition in vivo at 0.1 mg/kg,[10],14%
same,Activity,[5],inactive
same,inhibition in vivo at 3 mg/kg,[2],77%
same,inhibition in vivo at 10 mg/kg,[1],90%
same,ED50,[13],1 mg/kg
same,inhibition in vivo at 30 mg/kg,[17],99%
same,inhibition in vivo at 1 mg/kg,[8],55%
CCCOc1ccccc1-c1nc2[nH]nnc2c(=O)[nH]1 [ZAPRINAST],ED50,[18],0.2 mg/kg
Cc1nc(O)c2cc3ccccc3cc2n1,inhibition in vivo at 3 mg/kg,[2],15%
